This note sets out measurements from ChEMBL document CHEMBL1123469, “Synthesis and activity of 6-aryl-3-(hydroxypolymethyleneamino)pyridazines in animal models of epilepsy” (1986).

Format in all cases: functional
In assay [1] the test system is Mus musculus. As to the kind of experiment: Evaluated for Bicuculline-induced lethality (anticonvulsant activity) when administered 100 mg/kg orally in mice. The following applies: route oral. In a few lines: (§1)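 Female Swiss albino CD1 mice (18-23 g), oral dosing (20 mL/kg); test compounds dissolved in dilute HCl (pH 3), reference drugs suspended in 5% gum tragacanth. Bicuculline challenge, scoring protection from seizures and from lethality. […] Weakly active agents reported as percent protected at the stated dose.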

Assay [2] deals with Mus musculus. The assay is described as follows: Evaluated for the sedative property by the rotarod test at 100 mg/kg. An outline of the steps: (§2)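 Motor coordination was tested on the rotorod in groups of 10 female Swiss CD1 mice (18-23 g). Drug or vehicle was given orally, test compounds in dilute HCl (pH 3), 60 min before testing.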
For assay [3], the system named is Mus musculus. As to the kind of experiment: Evaluated for Bicuculline-induced seizures (anticonvulsant activity) when administered at 100 mg/kg orally in mice. The conditions noted are these: route oral. An outline of the steps: (§3)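 Female Swiss CD1 mice (18-23 g) were dosed orally at 20 mL/kg, test compounds in dilute HCl (pH 3) and references in gum tragacanth. Protection against bicuculline- or pentylenetetrazole-induced clonic/tonic seizures and lethality was scored.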

Assay [4] relates to Mus musculus. The assay is described as follows: Anticonvulsant activity when administered 100 mg/kg orally in mice Maximal electroshock (MES). The conditions noted are these: route oral. An outline of the steps:
(§4)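 Female Swiss CD1 mice (18-23 g), groups of 10, were dosed orally at 20 mL/kg. Test compounds were given in dilute HCl (pH 3) and references in 5% gum tragacanth, 60 min before a 60-V alternating current for 0.3 s through corneal electrodes. Protection meant abolition of the hindlimb tonic extensor component.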

In assay [5] the test system is Mus musculus. As to the kind of experiment: Evaluated for Bicuculline-induced lethality (anticonvulsant activity) when administered orally in mice. The conditions noted are these: po. An outline of the steps:
as §1

For assay [6], the species on record is Mus musculus. As to the kind of experiment: Sedative property by the rotarod test. An outline of the steps:
as §2
In general terms: In the rotarod test animals must keep their balance on a rotating rod.

The subject of assay [7] is Mus musculus. The assay is described as follows: Evaluated for anticonvulsant activity when administered orally in mice by Maximal electroshock (MES). The following applies: po. In a few lines:
as §4
A general note: Protection in the maximal electroshock model is a classic sign of anticonvulsant action.

Assay [8] concerns Mus musculus. As to the kind of experiment: Evaluated for Bicuculline-induced seizures (anticonvulsant activity) when administered orally in mice. The following applies: po. An outline of the steps:
as §3

The species named for assay [9] is Papio hamadryas. As to the kind of experiment: Antagonist activity to generalized seizures Photically induced seizures in senegalese Papio papio baboons. In a few lines: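 Naturally photosensitive baboons of both sexes (4-7 kg) were dosed orally, test compounds in dilute HCl (pH 3) and references in 5% gum tragacanth, at 4 mL/kg. They were photically stimulated at hourly intervals afterwards, and the myoclonic response was graded after Killam. Threshold active dose is the first dose that protected at least two of four animals for at least 2 h.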

For assay [10], the system named is Mus musculus. The assay is described as follows: Anticonvulsant activity in Clonic seizures when administered orally in mice. The following applies: po. In a few lines:
as §3

Assay [11] relates to Mus musculus. As to the kind of experiment: Anticonvulsant activity in tonic seizures when administered orally in mice. The following applies: po.
The species named for assay [12] is Mus musculus. The assay is described as follows: Sedative properties by the rotarod test. An outline of the steps: as §2
The species named for assay [13] is Rattus norvegicus. The assay is described as follows: Antagonist activity to generalized seizures kindled amygdaloid seizures in rats. In a few lines:
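Male Sprague-Dawley rats (200-500 g), groups of 10, carried platinum electrodes in the right basolateral amygdala. They counted as kindled after stage-5 seizures on 3 consecutive days at 30-90 μA. A control stimulation was followed by an oral dose (5 mL/kg) and restimulation 1 h later. After-discharge duration and Racine seizure stage were compared with vehicle.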

For the molecule `Clc1ccccc1-c1ccc(N2CCC3(CC2)OCCO3)nn1`, the Protected in assay [1] stood at 30%; in assay [2] it was 0%; in [3], 40%.
For the molecule `N#Cc1cccc(-c2ccc(N3CCC(O)CC3)nn2)c1`, the Protected in assay [4] worked out at 33%; in assay [2] it was 0%; in assay [3], 10%.
As for `O=[N+]([O-])c1ccccc1-c1ccc(N2CCC(O)CC2)nn1`, it took a dose of 57 mg/kg to reach the 50% effect level in assay [5] (ED50). In [2], this molecule yielded a Protected of 0%.
With `CNC(=O)OC1CCN(c2ccc(-c3ccccc3Cl)nn2)CC1`, the ED50 (as a rule, the midpoint of the dose-response relation) in [5] came to 9 mg/kg; in assay [6], 37 mg/kg.
With `OC1CCN(c2ccc(-c3ccc(Cl)c(Cl)c3)nn2)CC1`, the Protected turned out to be 20% in [1], 25% in assay [4], 100% in assay [2] and 0% in [3].
As for `O=[N+]([O-])c1cccc(-c2ccc(N3CCC(O)CC3)nn2)c1`, the figures for the Protected in assay [1], in assay [2] and in assay [3] were 20%, 30% and 0%, respectively. The molecule further came in with an ED50 in assay [7] of 79 mg/kg.
`Cc1ccccc1-c1ccc(N2CCC(O)CC2)nn1`: the figures for the ED50 in assay [5], in assay [8] and in [7] were 60 mg/kg, 40 mg/kg and 30 mg/kg, respectively.
Turning to `COc1ccc(-c2ccc(N3CCC(O)CC3)nn2)cc1`, the results for the Protected in [4], in assay [2] and in [3] were 50%, 0% and 20%, respectively.
For the molecule `OC1CCN(c2ccc(-c3ccccc3)nn2)CC1`, in assay [5], the ED50 stood at 41 mg/kg. The molecule also gave a Protected in assay [2] of 0%.
For `CCCC(=O)OC1CCN(c2ccc(-c3ccccc3Cl)nn2)CC1`, in that order: 30 mg/kg and 0%.
In the case of `Cc1cccc(-c2ccc(N3CCC(O)CC3)nn2)c1`, the ED50 in assay [5] is 50 mg/kg; in [7], 36 mg/kg. Further, the Protected stood at 0% in assay [2] and 30% in assay [3].
Regarding `CCCCNC(=O)OC1CCN(c2ccc(-c3ccc(Cl)cc3)nn2)CC1`, the Protected in assay [4], in assay [2] and in [3] was 0% throughout.
Consider `C/N=C(\S)OC1CCN(c2ccc(-c3ccccc3Cl)nn2)CC1`, for which the ED50 came to 20 mg/kg in assay [5], 20 mg/kg in [8] and 35 mg/kg in [7].
Take `CCCCNC(=O)OC1CCN(c2ccc(-c3ccccc3Cl)nn2)CC1`: the Protected in assay [4] worked out at 20%; in assay [2], 0%; in [3] it was 0%.
As for `OC1CCN(c2ccc(-c3cccs3)nn2)CC1`, the Protected in assay [4], in assay [2] and in [3] was 0% each time.
For `OC1CCN(c2ccc(-c3ccccc3F)nn2)CC1`, the 50% effect level in assay [5] (ED50) was put at a dose of 34 mg/kg. Also, in assay [2], the Protected was 0%.
`CCC(=O)OC1CCN(c2ccc(-c3ccc(Cl)cc3Cl)nn2)CC1`: the ED50 in [5] was found to be 13 mg/kg; in assay [8], 16 mg/kg; in [6], 71 mg/kg; in assay [7], 50 mg/kg.
Take `OC1CCN(c2ccc(-c3ccc(Cl)cc3)nn2)CC1`: the Protected in [1] was 70%; in assay [2] it was 40%; in [3], 0%. In assay [7], the 50% effect level (ED50) was put at a dose of 29 mg/kg.
For `CNC(=O)OC1CCN(c2ccc(-c3ccc(Cl)cc3)nn2)CC1`, the Protected in [4] was determined as 20%; in assay [2], 0%; in assay [3] it was 20%.
As to `CC(=O)OC1CCN(c2ccc(-c3ccc(Cl)cc3Cl)nn2)CC1`, the ED50 in assay [5] worked out at 8.3 mg/kg; in assay [8], 9.8 mg/kg; in [6], 70 mg/kg; in assay [7], 14 mg/kg.
As for `O=C(Nc1cccc(Cl)c1)OC1CCN(c2ccc(-c3ccccc3Cl)nn2)CC1`, the values for the Protected in [4], in assay [2] and in assay [3] were 35%, 0% and 0%, respectively.
In the case of `O=C(OC1CCN(c2ccc(-c3ccccc3Cl)nn2)CC1)C1CC1`, in [5], the ED50 amounted to 71 mg/kg. For the same molecule, the Protected is listed as 60% in assay [4] and 0% in [2].
Take `CNC(=O)OC1CCN(c2ccc(-c3ccc(F)cc3)nn2)CC1`: the values for the Protected in assay [1], in assay [2] and in assay [3] were 30%, 20% and 40%, respectively. Moreover, the ED50 in assay [7] amounted to 40 mg/kg.
`O=COC1CCN(c2ccc(-c3ccc(Cl)cc3Cl)nn2)CC1`: the ED50 in assay [6] was found to be 69 mg/kg; in assay [7], 24 mg/kg. In assay [3], this molecule displayed a Protected of 50%.
For the molecule `O=C1CCN(c2ccc(-c3ccccc3Cl)nn2)CC1`, the ED50 in [5] worked out at 25 mg/kg. Moreover, the Protected in assay [2] is recorded as 40%.
In the case of `OC1CCN(c2ccc(-c3ccc(Cl)s3)nn2)CC1`, the Protected in assay [4] is given as 30%; in assay [2], 0%; in assay [3], 50%.
In the case of `OC1CCCN(c2ccc(-c3ccccc3Cl)nn2)C1` (configuration not stated), the Protected in assay [4] turned out to be 15%; in assay [2] it was 0%; in assay [3], 0%.
Regarding `CNC(=O)OC1CCN(c2ccc(-c3ccc(Cl)cc3Cl)nn2)CC1`, the ED50 came to 1.4 mg/kg in assay [5], 1.4 mg/kg in assay [8], 20 mg/kg in assay [6] and 5.5 mg/kg in assay [7].
For the molecule `OC1CCN(c2ccc(-c3ccsc3)nn2)CC1`, the Protected in [1] came out at 20%; in assay [4] it was 80%; in assay [2], 0%; in assay [3] it was 10%.
On to `O=C(OC1CCN(c2ccc(-c3ccccc3Cl)nn2)CC1)c1ccc(Cl)cc1`, for which the Protected in assay [4], in [2] and in assay [3] was 0% each time.
With `CNC(=O)OC1CCN(c2ccc(-c3ccc(Cl)c(Cl)c3)nn2)CC1`, the Protected was 50% in assay [4], 0% in [2] and 0% in assay [3].
On to `OC1CCN(c2ccc(-c3ccc(F)cc3)nn2)CC1`, for which the results for the Protected in assay [2] and in [3] were 50% and 10%, respectively.
Consider `O=[N+]([O-])c1ccc(-c2ccc(N3CCC(O)CC3)nn2)cc1`, for which the ED50 turned out to be 57 mg/kg in [5] and 54 mg/kg in [8]. Further, in [4], the Protected is reported as 40%.
In the case of `Cc1cc(Cl)ccc1-c1ccc(N2CCC(O)CC2)nn1`, the ED50 was 10 mg/kg in [5], 10 mg/kg in assay [8], 64 mg/kg in [6] and 10 mg/kg in assay [7].
`CNC(=O)OC1CCN(c2ccc(-c3cccc(Cl)c3)nn2)CC1`: the Protected in [1] was found to be 0%; in assay [4] it was 40%; in assay [2], 0%; in [3], 10%.
Regarding `CC(C)(C)C(=O)OC1CCN(c2ccc(-c3ccccc3Cl)nn2)CC1`, the Protected in [4], in assay [2] and in [3] was 0% each time.
In the case of `OC1CCN(c2ccc(-c3cccc(Cl)c3)nn2)CC1`, the Protected in assay [1] turned out to be 40%; in assay [2], 40%; in assay [3] it was 10%.
In the case of `CNC(=O)OC1CCN(c2ccc(-c3cccs3)nn2)CC1`, the Protected in [1] turned out to be 20%; in assay [4], 10%; in [2] it was 10%; in assay [3], 0%.
For `Cc1ccc(-c2ccc(N3CCC(O)CC3)nn2)c(Cl)c1`, the ED50 was determined as 16 mg/kg in assay [5], 17 mg/kg in assay [8], 48 mg/kg in [6] and 21 mg/kg in [7].
For `CCCC(=O)OC1CCN(c2ccc(-c3ccc(Cl)cc3Cl)nn2)CC1`, in that order: 30 mg/kg, 31 mg/kg, 30 mg/kg and 50 mg/kg.
As to `CN(C)C(=O)OC1CCN(c2ccc(-c3ccccc3Cl)nn2)CC1`, the values for the ED50 in [5] and in assay [6] were 1.1 mg/kg and 8.4 mg/kg, respectively.
As for `OC1CCN(c2ccc(-c3cccc(C(F)(F)F)c3)nn2)CC1`, the Protected is reported as 50% in assay [2] and 0% in assay [3].
`OC1CCN(c2ccc(-c3cccc4ccccc34)nn2)CC1`: the Protected in assay [1] turned out to be 0%; in assay [2], 0%; in assay [3] it was 40%.
For the molecule `Cc1ccc(-c2ccc(N3CCC(O)CC3)nn2)cc1`, the Protected in assay [1] is 50%; in [2] it was 0%; in [3], 0%. The ED50 in [7] stood at 73 mg/kg.
In the case of `OC1CCN(c2ccc(-c3ccccc3Cl)nn2)C1` (configuration not stated), the Protected was determined as 30% in assay [4], 0% in [2] and 40% in assay [3].
Regarding `OC1CCN(c2ccc(-c3ccccc3Cl)nn2)CC1` [LODAXAPRINE], the figures for the Threshold active dose in assay [9] and in [13] were 40 mg/kg and 20 mg/kg, respectively. In addition, the median effective dose (ED50) in assay [5] was 34 mg/kg; in assay [10] it was 77 mg/kg; in [11] it was 29 mg/kg; in assay [12] it was 138 mg/kg.
